These results are taken from ChEMBL document CHEMBL4411297, “Discovery, synthesis and anti-atherosclerotic activities of a novel selective sphingomyelin synthase 2 inhibitor” (Eur J Med Chem, 2019).

A short description of series [1]: Dose normalized AUC (0 to 8 hrs) in C57BL/6J mouse at 25 mg/kg/day, ig by HPLC-MS/MS analysis. Type of series: ADME, organism-based. The conditions noted are these: in vivo, po. The gist of the method: (§1)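 Male C57BL/6J mice, six to eight weeks old, about 20 g, fasted 12 h with free water. Given a single intragastric dose of 25, 50 or 100 mg/kg in 10% DMSO/30% PEG-100/0.9% NaCl. Blood taken retro-orbitally at 5 min to 8 h. Plasma protein-precipitated with methanol plus internal standard, then HPLC-MS/MS on a C18 column. Noncompartmental analysis, n = 6.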

The nature of series [2]: Apparent volume of distribution during terminal phase in C57BL/6J mouse at 100 mg/kg/day, ig by HPLC-MS/MS analysis. The note with it: in vivo, po, read-out: Vz/F. The format is ADME, organism-based. The gist of the method: as §1
For series [3], the target named is T1, Phosphatidylcholine:ceramide cholinephosphotransferase 2 (Mus musculus) (UniProt Q9D4B1).
T1 sequence (whole entry): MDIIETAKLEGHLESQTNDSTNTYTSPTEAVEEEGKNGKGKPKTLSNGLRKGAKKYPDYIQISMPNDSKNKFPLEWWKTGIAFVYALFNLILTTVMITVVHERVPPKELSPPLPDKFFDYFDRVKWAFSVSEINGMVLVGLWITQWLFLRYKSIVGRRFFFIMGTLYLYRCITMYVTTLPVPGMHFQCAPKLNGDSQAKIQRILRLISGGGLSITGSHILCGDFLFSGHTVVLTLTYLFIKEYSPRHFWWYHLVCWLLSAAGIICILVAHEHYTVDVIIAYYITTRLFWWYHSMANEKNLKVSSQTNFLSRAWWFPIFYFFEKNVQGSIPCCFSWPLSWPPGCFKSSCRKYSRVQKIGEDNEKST
Kind of series: Inhibition of SMS2 in C57BL/6J mouse bone marrow derived macrophages assessed as increase in [3H]-cholesterol efflux after 17 hrs by liquid scintillation analysis. The gist of the method: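 Bone marrow macrophages treated with inhibitor at various concentrations for 17 h, labeled with [³H]-cholesterol on acetylated LDL, equilibrated 1 h in DMEM/0.2% BSA, then given 50 µg/ml HDL; medium taken at 8 h. Efflux = medium radioactivity as percent of medium plus cell-lysate total, by scintillation counting.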

Series [4] in a line: Apparent oral clearance in C57BL/6J mouse at 100 mg/kg/day, ig by HPLC-MS/MS analysis. Type of series: ADME, organism-based. The conditions noted are these: in vivo. The gist of the method:
as §1

Series [5] concerns the target T2, Phosphatidylcholine:ceramide cholinephosphotransferase 1 (Homo sapiens) (UniProt Q86VZ5).
T2 sequence (whole entry): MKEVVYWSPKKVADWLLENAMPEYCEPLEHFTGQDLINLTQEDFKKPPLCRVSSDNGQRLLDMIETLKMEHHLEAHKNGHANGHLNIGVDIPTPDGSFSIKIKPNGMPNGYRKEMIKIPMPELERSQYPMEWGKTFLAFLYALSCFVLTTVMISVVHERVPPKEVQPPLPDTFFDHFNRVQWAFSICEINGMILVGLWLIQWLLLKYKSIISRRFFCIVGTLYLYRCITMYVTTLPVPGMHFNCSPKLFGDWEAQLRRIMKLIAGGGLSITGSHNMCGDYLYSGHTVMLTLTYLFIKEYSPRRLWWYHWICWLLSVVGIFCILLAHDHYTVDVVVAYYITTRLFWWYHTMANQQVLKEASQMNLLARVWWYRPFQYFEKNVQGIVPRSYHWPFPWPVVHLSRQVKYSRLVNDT
The experiment in a line: (§2) Inhibition of purified SMS1 (unknown origin) using C6-NBD-Ceramide and DMPC as substrates preincubated for 5 mins followed by substrate addition and measured after 30 mins by TLC or HPLC method. The gist of the method:
(§3)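 Purified SMS1 or SMS2 in DDM detergent buffer; inhibitor in DMSO pre-incubated 5 min at room temperature, then C6-NBD-ceramide and DMPC added, 30 min at 37 °C; ethanol quench, TLC or HPLC read-out. Activity expressed as percent of no-inhibitor vehicle; IC50 from ten (SMS1) or eight (SMS2) concentrations, mean ± SD, n = 3.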

Series [6] has as its target T3, Phosphatidylcholine:ceramide cholinephosphotransferase 1 (Homo sapiens, UniProt Q86VZ5).
T3 sequence (Q86VZ5 whole entry): T2 sequence (whole entry)
The description is as §2. The gist of the method:
as §3

A short description of series [7]: Tmax in C57BL/6J mouse at 100 mg/kg/day, ig by HPLC-MS/MS analysis. The format is ADME, organism-based. The note with it: in vivo, po. The gist of the method:
(§4)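 Male C57BL/6J mice (6–8 weeks, ~20 g), fasted 12 h, given a single intragastric dose of 25, 50 or 100 mg/kg in 10% DMSO/30% PEG/0.9% NaCl. Retro-orbital blood at 5 min to 8 h; plasma protein-precipitated with methanol plus internal standard, assayed by LC-MS/MS; noncompartmental analysis. Mean ± SD, n = 6.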

The nature of series [8]: Dose normalized AUC (0 to 8 hrs) in C57BL/6J mouse at 50 mg/kg/day, ig by HPLC-MS/MS analysis. The conditions noted are these: in vivo, po. The format is ADME, organism-based. The gist of the method: as §1
Series [9] has as its system Mus musculus. Kind of series: Anti-atherosclerotic activity in ig dosed apoE knockout mouse fed with western-type diet assessed as reduction in plasma sphingomyelin level. Type of series: functional, organism-based. The gist of the method: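 ApoE KO mice on Western-type diet, dosed by gavage at 12.5 or 40 mg/kg/day for 7 weeks, n = 10. Blood collected at 20 weeks of age. Plasma SM measured by a previously reported method. ALT and AST read on an automated biochemical analyzer.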

For series [10], the system named is Mus musculus. Kind of series: Effect on plasma ALT levels in C57BL/6J mouse at 100 mg/kg/day, ig qd for 7 days measured on day 7. The conditions noted are these: in vivo, po, 168 h. Type of series: ADME, organism-based. The gist of the method:
(§5)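 C57BL/6J mice dosed by gavage at 100 mg/kg once daily for 7 days. Plasma SM sampled on days 0, 3 and 7. Plasma ALT and AST measured on day 7 by automated analyzer. Compared with vehicle, n = 10.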

A further series concerns BMDM. The experiment in a line: Inhibition of LPS-induced MCP1 production in C57BL/6J mouse bone marrow derived macrophages at 6.25 to 50 uM preincubated for 17 hrs followed by LPS-stimulation and measured after 6 hrs by ELISA. Type of series: functional, cell-based. The gist of the method: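 Mouse bone marrow-derived macrophages exposed to a range of inhibitor concentrations for 17 h, then LPS 50 ng/ml for 6 h; IL-6 and MCP-1 in culture medium quantified by ELISA. Mean ± SD, n = 7.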

Series [11] can be described thus: Half life in C57BL/6J mouse at 25 mg/kg/day, ig by HPLC-MS/MS analysis. The format is ADME, organism-based. The conditions noted are these: in vivo, po. The gist of the method: as §1
Series [12] in a line: MRT (0 to 8 hrs) in C57BL/6J mouse at 100 mg/kg/day, ig by HPLC-MS/MS analysis. Type of series: ADME, organism-based. The note with it: in vivo, po. The gist of the method: as §4
Series [13] in a line: Apparent oral clearance in C57BL/6J mouse at 50 mg/kg/day, ig by HPLC-MS/MS analysis. The format is ADME, organism-based. The note with it: in vivo. The gist of the method:
as §1

Series [14] deals with Mus musculus. Kind of series: Effect on body weight in apoE knockout mouse fed with western-type diet at 12.5 to 40 mg/kg/day, ig for 7 weeks. The conditions noted are these: in vivo, po, 1176 h. The format is ADME, organism-based. The gist of the method: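 ApoE KO mice on Western-type diet, dosed by gavage daily at 12.5 or 40 mg/kg for 7 weeks. Body weight recorded weekly throughout dosing and compared with vehicle, 10 mice per group.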

The nature of series [15]: Half life in C57BL/6J mouse at 100 mg/kg/day, ig by HPLC-MS/MS analysis. The format is ADME, organism-based. The conditions noted are these: in vivo, po. The gist of the method:
as §1

The subject of series [16] is Mus musculus. Kind of series: Effect on plasma AST levels in C57BL/6J mouse at 100 mg/kg/day, ig qd for 7 days measured on day 7. The conditions noted are these: in vivo, po, 168 h. The format is ADME, organism-based. The gist of the method:
as §5

Active and inactive are the calls of the source.

Broadly, the CL/F is the apparent clearance, not corrected for the fraction that reaches the circulation. Broadly, the IC50 is the concentration at which inhibition is half-maximal. Read a low IC50 as higher potency. As a reminder, the Tmax is the time from dosing to the highest level. The term half-life denotes the time needed for the level to fall by half in the phase considered. Lower therefore signals fast loss. As usually defined, the MRT is the average time that molecules of a dose stay in the body. Consider `CCc1ccccc1COc1ccccc1C(=O)Nc1cccnc1`, for which the AUC/dose turned out to be 0.08 µg·h/mL in [1] and 0.12 µg·h/mL in [8]. Besides, the Vd/F in series [2] stood at 28.8 L. Also, the inhibition result in [3] and in series [5] was “Dose-dependent effect” throughout. The results for the CL/F in [4] and in series [13] were 143 mL/min and 180 mL/min, respectively. For the same compound, the midpoint of inhibition in series [6], the IC50, lay at 134 µM. Moreover, in series [7], the time of peak concentration (Tmax) is 6 min. The Activity entry with Mus musculus [9] was “Dose-dependent effect”; in the series with Mus musculus [10], “Non-Toxic”; in the series with Mus musculus [14], “Non-Toxic”; in the series with Mus musculus [16], “Non-Toxic”. Moreover, the inhibition entry in the series on BMDM was “Active”. Also, the half-life in series [11] is 3.22 h; in [15] it was 2.51 h. In series [12], this compound came in with a mean residence time MRT of 1.66 h.
